Series [1] has as its system Rattus norvegicus. In words: (§1) Oral bioavailability in rat at 10 mg/kg. It is filed as ADME, organism-based. The note with it: in vivo. The procedure, abridged: (§2)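 Single-dose oral and intravenous administration in rats. Plasma PK parameters were derived from these dosings: clearance and Vss after iv dosing, and Cmax and AUC after oral dosing.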
Series [2] in a line: Half life in rat at 10 mg/kg, po. It is filed as ADME, organism-based. Also on record: dose 10 mg/kg, route oral. The note with it: in vivo. The procedure, abridged:
as §2

Series [3] is described as follows: Cmax in rat at 10 mg/kg, po. Also on record: dose 10 mg/kg, route oral. It is filed as ADME, organism-based. The note with it: in vivo.
Another series addresses Cytochrome P450 2D6 (Homo sapiens, UniProt P10635). In words: Inhibition of CYP2D6. Format: ADME. The procedure, abridged: (§3)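 Inhibition tested separately against P450 isoforms 2C9, 2D6 and 3A4, with test concentrations up to 30 μM.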
The test system of series [4] is Rattus norvegicus. In words: (§4) AUC in rat at 3 mg/kg, iv. Format: ADME, organism-based, Plasma. The arrangement: dose 3 mg/kg, route intravenous. To be noted: in vivo. The procedure, abridged:
as §2

Series [5] deals with Rattus norvegicus. In words: (§5) AUC in rat at 10 mg/kg, po. Format: ADME, organism-based, Plasma. Also on record: dose 10 mg/kg, route oral. The note with it: in vivo.
The nature of series [6]: Clearance in rat at 3 mg/kg, iv. Format: ADME, organism-based. Also on record: dose 3 mg/kg, route intravenous. The note with it: in vivo.
In the next series the target is Cytochrome P450 2C9 (Homo sapiens, UniProt P11712). In words: Inhibition of CYP2C9. It is filed as ADME. The procedure, abridged:
as §3

Series [7] addresses T1, Cytochrome P450 3A4 (Homo sapiens, UniProt P08684). In words: Inhibition of CYP3A4. Format: ADME. The procedure, abridged:
as §3

Series [8] in a line: Half life in rat at 3 mg/kg, iv. Format: ADME, organism-based. The note with it: in vivo. Also on record: dose 3 mg/kg, route intravenous.
Series [9] can be described thus: Solubility of the compound. Format: physicochemical. The procedure, abridged:
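Kinetic aqueous solubility, determined at pH 6.8 and reported in […].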

The nature of series [10]: as §5. Format: ADME, organism-based, Plasma. Also on record: dose 10 mg/kg, route oral. To be noted: plasma.
Another series relates to Caco-2. In words: Permeability across human Caco2 cell membrane. It is filed as ADME, cell-based.
The nature of series [11]: as §1. It is filed as ADME, organism-based. The note with it: in vivo. The procedure, abridged:
as §2

The nature of series [12]: as §4. Format: ADME, organism-based, Plasma. Also on record: dose 3 mg/kg, route intravenous. To be noted: plasma. The procedure, abridged: as §2
For series [13], the system named is Human immunodeficiency virus 1. In words: Antiviral activity against multidrug-resistant R5 tropic HIV1 MM infected in human PBMC assessed as inhibition of […] antigen expression. Format: functional, organism-based. To be noted: Human immunodeficiency virus 1, MM.
Series [14] has as its system Human immunodeficiency virus 1. In words: Antiviral activity against R5 tropic HIV1 Ba-L infected in human PBMC assessed as inhibition of […] antigen expression. Format: functional, organism-based. The note with it: Human immunodeficiency virus 1, Ba-L.
Series [15] has as its target T1, Cytochrome P450 3A4. In words: Inhibition of CYP3A4 upto 30 uM. It is filed as ADME. The procedure, abridged: as §3
In series [16] the target is C-C chemokine receptor type 5 (Homo sapiens, UniProt P51681). In words: Antagonist activity at human CCR5 expressed in CHO cells assessed as inhibition of MIP-1alpha-induced calcium mobilization Ca assay. It is filed as functional, cell-based. On the technique in general: A change in cytosolic calcium serves as a functional read-out for many receptors and channels.
C-C chemokine receptor type 5, sequence (P51681 whole entry): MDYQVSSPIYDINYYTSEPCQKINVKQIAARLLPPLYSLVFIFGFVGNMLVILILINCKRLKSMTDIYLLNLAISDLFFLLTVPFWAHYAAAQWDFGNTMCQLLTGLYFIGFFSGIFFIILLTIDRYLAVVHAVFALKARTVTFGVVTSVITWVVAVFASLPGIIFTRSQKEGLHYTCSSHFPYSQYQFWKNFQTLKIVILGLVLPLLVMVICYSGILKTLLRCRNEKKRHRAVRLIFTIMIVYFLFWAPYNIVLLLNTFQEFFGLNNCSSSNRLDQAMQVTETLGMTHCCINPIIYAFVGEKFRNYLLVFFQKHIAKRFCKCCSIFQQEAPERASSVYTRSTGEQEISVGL
Series [17] can be described thus: Aqueous solubility of the compound at pH 6.8. Format: physicochemical. To be noted: buffer. The procedure, abridged:
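Kinetic aqueous solubility at pH 6.8, reported in μg/mL.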

The text below walks through data of ChEMBL document CHEMBL1667838, “Spirodiketopiperazine-based CCR5 antagonist: discovery of an antiretroviral drug candidate” (Bioorg Med Chem Lett, 2011).

Structures are written as SMILES. pIC50: −log10 of the molar value. Values after ≈ are worked out from the molar mass of the structure shown.

Cytochrome P450 2C9, sequence (P11712 whole entry): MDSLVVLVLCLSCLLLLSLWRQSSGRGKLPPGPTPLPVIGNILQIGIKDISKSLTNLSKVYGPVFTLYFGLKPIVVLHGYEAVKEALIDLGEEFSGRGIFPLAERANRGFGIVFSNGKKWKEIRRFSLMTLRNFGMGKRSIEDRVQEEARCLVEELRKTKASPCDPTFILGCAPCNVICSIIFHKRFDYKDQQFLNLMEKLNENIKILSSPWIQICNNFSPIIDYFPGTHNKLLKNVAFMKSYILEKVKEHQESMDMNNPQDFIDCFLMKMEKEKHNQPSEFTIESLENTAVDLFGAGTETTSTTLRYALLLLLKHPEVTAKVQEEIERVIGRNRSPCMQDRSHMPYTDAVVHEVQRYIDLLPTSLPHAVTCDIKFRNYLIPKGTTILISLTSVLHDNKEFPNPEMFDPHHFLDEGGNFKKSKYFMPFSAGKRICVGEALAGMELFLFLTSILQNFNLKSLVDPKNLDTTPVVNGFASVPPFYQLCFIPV
Cytochrome P450 2D6, sequence (P10635 whole entry, canonical isoform): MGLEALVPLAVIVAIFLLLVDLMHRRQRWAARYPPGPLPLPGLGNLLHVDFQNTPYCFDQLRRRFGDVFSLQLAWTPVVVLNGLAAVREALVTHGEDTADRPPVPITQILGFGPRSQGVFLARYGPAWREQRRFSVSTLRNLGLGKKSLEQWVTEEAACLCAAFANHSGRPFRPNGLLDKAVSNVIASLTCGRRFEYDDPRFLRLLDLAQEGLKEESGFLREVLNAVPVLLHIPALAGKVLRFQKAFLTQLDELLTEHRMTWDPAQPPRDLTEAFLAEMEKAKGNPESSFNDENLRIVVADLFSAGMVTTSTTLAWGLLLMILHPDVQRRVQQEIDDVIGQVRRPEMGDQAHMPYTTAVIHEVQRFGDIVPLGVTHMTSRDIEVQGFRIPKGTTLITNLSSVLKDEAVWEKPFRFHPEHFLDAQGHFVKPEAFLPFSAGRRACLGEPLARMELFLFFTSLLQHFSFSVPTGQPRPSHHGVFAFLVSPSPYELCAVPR
T1 sequence (P08684 whole entry): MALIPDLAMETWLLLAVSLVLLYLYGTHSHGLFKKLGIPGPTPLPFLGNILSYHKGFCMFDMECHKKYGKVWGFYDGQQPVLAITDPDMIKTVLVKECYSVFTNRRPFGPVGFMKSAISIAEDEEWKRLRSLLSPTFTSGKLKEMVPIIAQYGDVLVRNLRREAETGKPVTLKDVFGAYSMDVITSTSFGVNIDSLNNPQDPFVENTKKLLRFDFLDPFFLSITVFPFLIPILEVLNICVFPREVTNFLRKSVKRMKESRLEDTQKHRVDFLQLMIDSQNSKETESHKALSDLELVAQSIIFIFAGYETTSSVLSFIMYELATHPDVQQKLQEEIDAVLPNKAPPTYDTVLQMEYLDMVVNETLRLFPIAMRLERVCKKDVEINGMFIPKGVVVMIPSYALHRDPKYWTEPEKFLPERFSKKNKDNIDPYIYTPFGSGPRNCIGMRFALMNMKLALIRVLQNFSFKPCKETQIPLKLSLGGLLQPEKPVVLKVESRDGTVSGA

`CCCCN1C(=O)[C@H](CC2CCCCC2)NC(=O)C12CCN(Cc1ccc(Oc3ccc(C(=O)O)cc3)cc1)CC2.Cl` displayed a F with Rattus norvegicus [1] of 34%. The half-life was found to be 48.4 min in [2] and 11.1 min in series [8]. For the same molecule, the peak level in [3] (Cmax) was 2400 ng/mL. Moreover, the pIC50 is less than 4.52 at Cytochrome P450 2D6, 5.06 at Cytochrome P450 2C9 and 4.60 against Cytochrome P450 3A4 [7]. Moreover, the exposure (AUC) in the series on Rattus norvegicus [4] was 3091 ng·h/mL; in the series with Rattus norvegicus [5], 10532 ng·h/mL. In series [6], this molecule showed a clearance of 16 mL/min/kg.

With `CCCCN1C(=O)[C@@H]([C@@H](O)C2CCCCC2)NC(=O)C12CCN(Cc1ccc(Oc3ccc(C(=O)O)cc3)cc1)CC2.Cl`, the half-life in series [2] was found to be 35.2 min. Moreover, in series [3], the Cmax turned out to be 70 ng/mL. Besides, the negative-log IC50 (pIC50) against Cytochrome P450 2D6 is less than 4.52; at Cytochrome P450 2C9, 4.74; at Cytochrome P450 3A4 [7], less than 4.52. Further, in [9], the solubility was found to be 81 µM. The AUC in series [10] stood at 67.5 ng·h/mL.

`CCCCN1C(=O)[C@H]([C@H](O)C2CCCCC2)NC(=O)C12CCN(Cc1ccc(Oc3ccc(C(=O)O)cc3)cc1)CC2` came in with a half-life in series [2] of 14.4 min. Moreover, in series [3], the highest level (Cmax) was 280 ng/mL. Further, the negative-log IC50 (pIC50) against Cytochrome P450 2D6, against Cytochrome P450 2C9 and at Cytochrome P450 3A4 [7] was less than 4.52 each time. The amount in solution in series [9] (solubility) came to 85 µM (≈ 49.1 µg/mL). The molecule further came in with a permeability in the series on Caco-2 of 1.6 ×10⁻⁶ cm/s. Also, the AUC in series [10] is 126 ng·h/mL.

In [11], `CCCCN1C(=O)[C@H]([C@@H](O)C2CCCCC2)NC(=O)C12CCN(Cc1ccc(Oc3ccc(C(=O)O)cc3)cc1)CC2.Cl` displayed a bioavailability of 6.5%. Besides, the half-life in series [2] is 19.2 min; in series [8], 16.2 min. Moreover, in [3], the Cmax is 260 ng/mL. Besides, the pIC50 against Cytochrome P450 2D6, against Cytochrome P450 2C9 and on Cytochrome P450 3A4 [7] was less than 4.52 in each case. The solubility in series [9] was found to be 80 µM. In the series on Caco-2, the permeability was 2.1 ×10⁻⁶ cm/s. The AUC in series [12] is 988 ng·h/mL; in [10], 213 ng·h/mL. The clearance in series [6] came out at 50.9 mL/min/kg.

In the case of `Cc1ccc(-c2ccc3c(c2)C=C(C(=O)Nc2ccc(C[N+](C)(C)C4CCOCC4)cc2)CCC3)cc1`, the results for the pIC50 in series [13] and in series [14] were 7.85 and 7.55, respectively.

With `CCCCN1C(=O)[C@@H]([C@H](O)C2CCCCC2)NC(=O)C12CCN(Cc1ccc(Oc3ccccc3)cc1)CC2.Cl`, the “inhibition (INH)” value at Cytochrome P450 3A4 [15] is “Not Active”. The pIC50 at Cytochrome P450 2D6 was 5.01; on Cytochrome P450 2C9, 5.43; against Cytochrome P450 3A4 [7], less than 4.52.

On to `CCCCN1C(=O)[C@@H]([C@H](O)C(C)C)NC(=O)C12CCN(Cc1ccc(Oc3ccccc3)cc1)CC2`, for which the negative-log IC50 (pIC50) in [16] is 7.08; against Cytochrome P450 2D6, less than 4.52; at Cytochrome P450 2C9 it was less than 4.52; on Cytochrome P450 3A4 [7], less than 4.52.

In the case of `Cc1c(O)cccc1C(=O)N[C@@H](CSc1ccccc1)[C@H](O)CN1C[C@H]2CCCC[C@H]2C[C@H]1C(=O)NC(C)(C)C`, in series [13], the negative logarithm of the IC50 (pIC50) is less than 6.00.

`CCCCN1C(=O)C(CC2CCCCC2)NC(=O)C12CCN(Cc1ccc(Oc3ccccc3)cc1)CC2.Cl` (racemic) registered a bioavailability in [11] of 1.9%. The molecule further returned a half-life in [2] of 103 min. The molecule also returned a solubility in series [17] of less than 0.2 µg/mL. Moreover, the negative logarithm of the IC50 (pIC50) is 5.11 on Cytochrome P450 2D6 and 5.26 against Cytochrome P450 2C9. The same molecule registered an AUC in the series on Rattus norvegicus [4] of 400 ng·h/mL.

Molecule `CCCCN1C(=O)C(CC(C)C)NC(=O)C12CCN(Cc1ccc(Oc3ccccc3)cc1)CC2.Cl` (racemic) yielded a bioavailability in [11] of 1.3%. In series [2], this molecule displayed a half-life of 75.7 min. Further, the results for the pIC50 against Cytochrome P450 2D6, against Cytochrome P450 2C9 and on Cytochrome P450 3A4 [7] were 5.34, 5.23 and 4.71, respectively. Moreover, in the series on Rattus norvegicus [4], the AUC is 372 ng·h/mL.

`CCCCN1C(=O)[C@@H]([C@H](O)C2CCCCC2)NC(=O)C12CCN(Cc1ccc(Oc3ccc(C(=O)O)cc3)cc1)CC2.Cl` [APLAVIROC HYDROCHLORIDE]: the bioavailability in [11] was 23%. Besides, the half-life came to 120 min in series [2] and 21.8 min in [8]. Besides, in [3], the Cmax is 2360 ng/mL. Also, the pIC50 against Cytochrome P450 2D6, against Cytochrome P450 2C9 and at Cytochrome P450 3A4 [7] was less than 4.52 in each case. This molecule also returned a solubility in series [9] of 70 µM. The molecule also registered a permeability with Caco-2 of 3.8 ×10⁻⁶ cm/s. Besides, the results for the AUC in series [12] and in [10] were 4400 ng·h/mL and 3420 ng·h/mL, respectively. Further, the clearance in [6] was found to be 11.3 mL/min/kg.

As for `COC[C@@H](c1ccc(C(F)(F)F)cc1)N1CCN(C2(C)CCN(C(=O)c3c(C)ncnc3C)CC2)C[C@@H]1C` [VICRIVIROC], the pIC50 in [13] was 8.52; in series [14], 8.40.

The half-life is how long it takes for the measured level to halve. As usually defined, the Cmax is the highest concentration seen after dosing. As usually defined, the pIC50 is the negative decadic logarithm of the IC50, by convention in mol/L. One may read the AUC as the area under the concentration-time curve, a measure of exposure. As usually defined, the clearance is the rate of elimination divided by the concentration. A high value points to efficient removal. Broadly, the solubility is the dissolved amount per volume that the medium holds. The low end stands for little dissolved substance, the high end for much dissolved substance. For orientation: bioavailability means dose-corrected exposure relative to a reference, in per cent. A higher bioavailability goes with much systemic uptake.
